{
  "source": "paper PMC10962891",
  "about": "(Hepatology Communications, 2024)",
  "key": {"human FXRα2": {"target": "T1, human FXRα2 (Homo sapiens, UniProt Q96RI1)", "T1 sequence (Q96RI1 1-472 isoform Q96RI1-2)": "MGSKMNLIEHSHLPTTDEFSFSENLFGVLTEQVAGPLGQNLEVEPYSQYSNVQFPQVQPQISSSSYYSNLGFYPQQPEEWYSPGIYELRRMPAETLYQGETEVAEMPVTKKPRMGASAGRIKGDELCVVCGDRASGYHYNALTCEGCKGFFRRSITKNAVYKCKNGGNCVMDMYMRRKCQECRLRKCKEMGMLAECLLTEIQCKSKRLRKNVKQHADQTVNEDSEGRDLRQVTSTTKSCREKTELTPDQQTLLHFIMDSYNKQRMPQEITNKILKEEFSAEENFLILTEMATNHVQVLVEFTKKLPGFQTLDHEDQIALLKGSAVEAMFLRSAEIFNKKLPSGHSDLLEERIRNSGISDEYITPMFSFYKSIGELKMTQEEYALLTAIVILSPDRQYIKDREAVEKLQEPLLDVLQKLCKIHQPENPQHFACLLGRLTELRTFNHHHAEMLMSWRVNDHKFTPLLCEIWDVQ", "T1 sequence (P19793 1-462 partner)": "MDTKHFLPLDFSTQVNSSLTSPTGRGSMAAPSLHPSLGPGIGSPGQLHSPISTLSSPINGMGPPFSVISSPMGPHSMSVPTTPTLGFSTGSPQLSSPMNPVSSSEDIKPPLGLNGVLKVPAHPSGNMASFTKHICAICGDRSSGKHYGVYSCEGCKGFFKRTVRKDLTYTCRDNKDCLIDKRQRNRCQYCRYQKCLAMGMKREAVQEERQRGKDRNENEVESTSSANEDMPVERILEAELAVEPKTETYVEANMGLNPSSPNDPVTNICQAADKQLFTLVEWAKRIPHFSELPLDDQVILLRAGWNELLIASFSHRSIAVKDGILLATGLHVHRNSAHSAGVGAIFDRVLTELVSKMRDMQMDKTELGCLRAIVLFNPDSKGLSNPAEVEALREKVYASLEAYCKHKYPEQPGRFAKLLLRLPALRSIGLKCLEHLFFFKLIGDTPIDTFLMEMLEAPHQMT", "assay": "FXR luciferase reporter assay in 293T cells transfected with FXRα2", "assay_type": "cell-based", "settings": "for EC50: read-out: EC50 for FXR (cell-based reporter assay, composite EC50), second column entry, 293T cells expressing FXRα2, RXRα, ASBT, repeated thrice for L-TyrCDCA only", "summary_of_the_method": "(§1)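 293T cells (70–80% confluent) were co-transfected by lipofection with FXRα2 or FXRα4 (10 ng), RXRα (2 ng), an Shp-element firefly reporter (5 ng), Renilla pRL-TK (2 ng), ASBT or NTCP (0 or 1 ng) and GFP filler to 100 ng. After 24 h, cells received 0.1% DMSO, a 10 µM positive control, or test compounds in serum-free medium for 24 h. Firefly:Renilla ratios were set relative to DMSO; quadruplicates, 3 independent runs.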"}, "[1]": {"settings": "mice, considerable dose; cited from earlier work"}, "microbial composition": {"tested_on": "microbial composition", "settings": "initial tests; cited from earlier work"}, "C. difficile [2]": {"tested_on": "C. difficile", "settings": "cited from earlier work"}, "C. difficile [3]": {"tested_on": "C. difficile", "settings": "cited from earlier work", "remark": "listed apart in the source"}, "RAW264.7 cells": {"tested_on": "RAW264.7 cells", "assay": "LPS-induced cytokine release", "assay_type": "cell-based, murine", "settings": "then 3 ng/mL LPS 23 h; for effect on LPS-enhanced medium levels of TNFα and IL-6: 100 µM pretreatment 1 h", "summary_of_the_method": "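RAW264.7 cells at 70–80% confluency were pretreated 1 h in serum-free medium with 0.1% DMSO, a 50 µM positive control, or test compounds. LPS (E. coli O128:B12, 3 ng/mL) was then added for 23 h. Cleared supernatants (300 g, 10 min) were assayed for IL-6 and TNFα by ELISA, normalized to cellular protein. Quadruplicates; three repeats.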"}, "human TGR5 [4]": {"target": "T2, human TGR5 (Homo sapiens, UniProt Q8TDU6)", "T2 sequence (Q8TDU6 1-330)": "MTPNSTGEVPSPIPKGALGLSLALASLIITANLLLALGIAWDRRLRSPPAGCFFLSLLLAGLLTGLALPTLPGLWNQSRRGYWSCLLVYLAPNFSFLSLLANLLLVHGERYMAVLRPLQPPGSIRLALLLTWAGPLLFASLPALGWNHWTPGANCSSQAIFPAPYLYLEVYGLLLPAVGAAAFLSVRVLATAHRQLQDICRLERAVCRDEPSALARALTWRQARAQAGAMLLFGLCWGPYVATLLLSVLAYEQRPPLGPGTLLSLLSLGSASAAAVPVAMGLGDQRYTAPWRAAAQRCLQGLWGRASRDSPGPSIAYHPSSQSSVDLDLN", "assay": "cell-based"}, "human FXRα4": {"target": "T3, human FXRα4 (Homo sapiens, UniProt Q96RI1)", "T3 sequence (Q96RI1 1-482 isoform Q96RI1-4)": "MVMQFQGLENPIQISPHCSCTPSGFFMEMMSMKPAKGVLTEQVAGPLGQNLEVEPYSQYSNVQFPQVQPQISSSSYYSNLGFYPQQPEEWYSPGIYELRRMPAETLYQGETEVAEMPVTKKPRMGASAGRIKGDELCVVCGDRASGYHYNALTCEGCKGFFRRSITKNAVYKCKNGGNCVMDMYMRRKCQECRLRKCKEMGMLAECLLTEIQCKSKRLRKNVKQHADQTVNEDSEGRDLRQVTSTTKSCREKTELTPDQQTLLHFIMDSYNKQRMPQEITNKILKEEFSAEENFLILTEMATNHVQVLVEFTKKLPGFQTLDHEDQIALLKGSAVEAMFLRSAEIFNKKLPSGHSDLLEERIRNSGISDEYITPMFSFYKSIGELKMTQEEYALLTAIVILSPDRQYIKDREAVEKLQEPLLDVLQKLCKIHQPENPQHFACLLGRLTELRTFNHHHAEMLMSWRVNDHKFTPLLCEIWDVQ", "T3 sequence (P19793 1-462 partner)": "T1 sequence (P19793 1-462 partner)", "assay": "FXR luciferase reporter assay in 293T cells transfected with FXRα4", "assay_type": "cell-based", "settings": "10 µM, cells overexpressing FXRα4, independent of bile salt importer", "summary_of_the_method": "as §1"}, "human TGR5 [5]": {"target": "T2, human TGR5", "assay_type": "cell-based", "settings": "10 µM positive control, 293T cells -/+ TGR5 overexpression"}},
  "note": "Entries after “also recorded” stand apart in the source; their conditions may differ.",
  "data": [
    {"molecule": "C[C@H](CCC(=O)N[C@H](Cc1ccc(O)cc1)C(=O)O)[C@H]1CC[C@H]2[C@@H]3[C@H](O)C[C@@H]4C[C@H](O)CC[C@]4(C)[C@H]3CC[C@]12C", "note": "[D-TyrCDCA, D-Tyrosochenodeoxycholic acid]", "values": [
      {"measurement": "EC50", "setting": "human FXRα2", "value": 6.8, "unit": "µM"}
    ]},
    {"molecule": "C[C@H](CCC(=O)N[C@@H](Cc1ccc(O)cc1)C(=O)O)[C@H]1CC[C@H]2[C@@H]3[C@H](O)C[C@@H]4C[C@H](O)CC[C@]4(C)[C@H]3C[C@H](O)[C@]12C", "note": "[TyrCA, tyrosocholic acid]", "values": [
      {"measurement": "detection in portal blood or bile after repeated oral gavage", "setting": "[1]", "value": "failure to detect; also recorded: did not lead to detection"},
      {"measurement": "effect on microbial composition in vitro", "setting": "microbial composition", "value": "did not affect"},
      {"measurement": "spore germination of C. difficile", "setting": "C. difficile [2]", "value": "inhibit"},
      {"measurement": "growth of C. difficile", "setting": "C. difficile [3]", "value": "not inhibited"}
    ]},
    {"molecule": "C[C@H](CCC(=O)N[C@@H](Cc1ccccc1)C(=O)O)[C@H]1CC[C@H]2[C@@H]3[C@H](O)C[C@@H]4C[C@H](O)CC[C@]4(C)[C@H]3C[C@H](O)[C@]12C", "note": "[PheCA, phenylalanocholic acid]", "values": [
      {"measurement": "effect on LPS-enhanced medium levels of TNFα and IL-6", "setting": "RAW264.7 cells", "value": "counteracted"},
      {"measurement": "effect on microbial composition in vitro", "setting": "microbial composition", "value": "did not affect"},
      {"measurement": "spore germination of C. difficile", "setting": "C. difficile [2]", "value": "inhibit"},
      {"measurement": "growth of C. difficile", "setting": "C. difficile [3]", "value": "not inhibited"}
    ]},
    {"molecule": "C[C@H](CCC(=O)NCCS(=O)(=O)O)[C@H]1CC[C@H]2[C@@H]3CC[C@@H]4C[C@H](O)CC[C@]4(C)[C@H]3CC[C@]12C", "note": "[TLCA, taurolithocholic acid, reference compound]", "values": [
      {"measurement": "change of LPS-induced IL-6 level", "setting": "RAW264.7 cells; 50 µM pretreatment 1 h", "value": -4.6, "unit": "fold"},
      {"measurement": "change of LPS-induced TNFα level", "setting": "RAW264.7 cells; 50 µM pretreatment 1 h", "value": -3.6, "unit": "fold"}
    ]},
    {"molecule": "CC(CCC(=O)NCC(=O)O)C1CCC2C3C(O)CC4CC(O)CCC4(C)C3CCC12C", "note": "(centres unmarked) [GCDCA, glycochenodeoxycholic acid]", "values": [
      {"measurement": "EC50", "setting": "human TGR5 [4]", "value": "29.4 ± 0.9", "unit": "µM"}
    ]},
    {"molecule": "CC(C)C[C@H](NC(=O)CC[C@@H](C)[C@H]1CC[C@H]2[C@@H]3[C@H](O)C[C@@H]4C[C@H](O)CC[C@]4(C)[C@H]3C[C@H](O)[C@]12C)C(=O)O", "note": "[LeuCA, leucocholic acid]", "values": [
      {"measurement": "detection in portal blood or bile after repeated oral gavage", "setting": "[1]", "value": "failure to detect; also recorded: did not lead to detection"},
      {"measurement": "effect on microbial composition in vitro", "setting": "microbial composition", "value": "did not affect"}
    ]},
    {"molecule": "C[C@H](CCC(=O)N[C@@H](Cc1ccc(O)cc1)C(=O)O)[C@H]1CC[C@H]2[C@@H]3[C@H](O)C[C@@H]4C[C@H](O)CC[C@]4(C)[C@H]3CC[C@]12C", "note": "[L-TyrCDCA, L-Tyrosochenodeoxycholic acid]", "values": [
      {"measurement": "EC50", "setting": "human FXRα2", "value": 7.8, "unit": "µM"}
    ]},
    {"molecule": "C[C@H](CCC(=O)NCC(=O)O)[C@H]1CC[C@H]2[C@@H]3[C@H](O)C[C@@H]4C[C@H](O)CC[C@]4(C)[C@H]3C[C@H](O)[C@]12C", "note": "[GCA, glycocholic acid]", "values": [
      {"measurement": "EC50", "setting": "human TGR5 [4]", "value": "342 ± 26.7", "unit": "µM"}
    ]},
    {"molecule": "CC[C@H]1[C@@H](O)[C@@H]2[C@H](CC[C@]3(C)[C@@H]([C@H](C)CCC(=O)O)CC[C@@H]23)[C@@]2(C)CC[C@@H](O)C[C@@H]12", "note": "[OCA, obeticholic acid, reference compound]", "values": [
      {"measurement": "FXR reporter activation", "setting": "human FXRα4", "value": "strongly activated"},
      {"measurement": "FXR reporter activation in mock-transfected cells (-OSTαβ)", "setting": "human FXRα2; 10 µM, FXRα2/RXRα, no transporter", "value": "able to activate FXR"},
      {"measurement": "FXR reporter activation", "setting": "human FXRα2; 10 µM, cells overexpressing FXRα2, independent of bile salt importer", "value": "strongly activated"}
    ]},
    {"molecule": "C[C@H](CCC(=O)NCCS(=O)(=O)O)[C@H]1CC[C@H]2[C@@H]3[C@H](O)C[C@@H]4C[C@H](O)CC[C@]4(C)[C@H]3C[C@H](O)[C@]12C", "note": "[TCA, Taurocholic acid]", "values": [
      {"measurement": "EC50", "setting": "human TGR5 [4]", "value": "277 ± 16.6", "unit": "µM"}
    ]},
    {"molecule": "C[C@H](CCC(=O)N[C@@H](Cc1ccccc1)C(=O)O)[C@H]1CC[C@H]2[C@@H]3[C@H](O)C[C@@H]4C[C@H](O)CC[C@]4(C)[C@H]3CC[C@]12C", "note": "[PheCDCA, phenylalanochenodeoxycholic acid]", "values": [
      {"measurement": "effect on LPS-enhanced medium levels of TNFα and IL-6", "setting": "RAW264.7 cells", "value": "counteracted"}
    ]},
    {"molecule": "C[C@H](CCC(=O)N[C@H](Cc1ccc(O)cc1)C(=O)O)[C@H]1CC[C@H]2[C@@H]3[C@H](O)C[C@@H]4C[C@H](O)CC[C@]4(C)[C@H]3C[C@H](O)[C@]12C", "note": "[D-TyrCA, D-Tyrosocholic acid]", "values": [
      {"measurement": "EC50", "setting": "human FXRα2", "value": 9.9, "unit": "µM"}
    ]},
    {"molecule": "C=C[C@@]1(C)CC(=O)[C@]2(O)[C@@]3(C)[C@@H](O)CCC(C)(C)[C@@H]3[C@H](O)[C@H](OC(C)=O)[C@@]2(C)O1", "note": "[forskolin, Forskolin A]", "values": [
      {"measurement": "activation of cAMP-driven reporter", "setting": "human TGR5 [5]", "value": "activated the reporter independent of TGR5 overexpression"}
    ]},
    {"molecule": "C[C@H](CCC(=O)N[C@@H](Cc1ccccc1)C(=O)O)[C@H]1CC[C@H]2[C@@H]3[C@@H](O)[C@@H](O)[C@@H]4C[C@H](O)CC[C@]4(C)[C@H]3CC[C@]12C", "note": "[Pheβ muricholic acid]", "values": [
      {"measurement": "spore germination of C. difficile", "setting": "C. difficile [2]", "value": "inhibit"}
    ]},
    {"molecule": "C[C@H](CCC(=O)N[C@@H](Cc1ccc(O)cc1)C(=O)O)[C@H]1CC[C@H]2[C@@H]3[C@H](O)C[C@@H]4C[C@H](O)CC[C@]4(C)[C@H]3C[C@H](O)[C@]12C", "note": "[L-TyrCA, L-Tyrosocholic acid]", "values": [
      {"measurement": "EC50", "setting": "human FXRα2", "value": 46.3, "unit": "µM"},
      {"measurement": "affinity for FXRα2 relative to D/L-TyrCDCA (fold lower)", "setting": "human FXRα2; reporter cells expressing uptake transporter", "value": 6, "unit": "fold"}
    ]}
  ]
}
